Assay results taken from the RNAGym collection of RNA variant scans (doi:10.1126/science.aae0568).
Variants at the floor of the assay were thinned out.

B1: tRNA (parent)
chain: GUUCCGUUGGCGUAAUGGUAACGCGUCUCCCUCCUAAGGAGAAGACUGCGGGUUCGAGUCCCGUACGGAACG

Variants of: B1
Experiment: yeast fitness relative to wild type (ratio to wild type); higher = fitter; tRNA-Arg(CCU), competitive growth, 37 C, YPD
Outline: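 Genotype frequency changes were the basis for Darwinian fitness relative to wild type. The frequencies came from 100-nucleotide paired-end sequencing of gene amplicons from the start population and each end population of pooled yeast strains with tRNA-Arg(CCU) gene variants at the native locus. Competition ran in YPD at 37°C for 24 hours in six replicates, genotypes needed ≥ 100 starting reads, and estimates < 0.5 were set to 0.5.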

Compared with C11A C22G A45C G50A, G10C C27A C34A A40G C60U A65U is lower in yeast fitness: 0.741 for the first, at most 0.5 for the second.

Compared with C11A C22U G39C U47A, G10C C24U is higher in yeast fitness: at most 0.5 for the first, 0.716 for the second.

First: C11A A42C G51A
Second: G10C C27U A36C C61U A65G
The yeast fitness of the first is higher: 0.73 for the first, at most 0.5 for the second.

First: G10C C27U A40U A45U G48A C55U C66U
Second: G10C C62A
The yeast fitness of the first is higher: 0.591 for the first, 0.515 for the second.

Compared with G10C C11U A20C A57U, G10C G25C is higher in yeast fitness: at most 0.5 for the first, 0.615 for the second.

Going from G10C U19A A37C to G10C C34A A57U, the yeast fitness rises from 0.502 to 0.577.

G10C U53A and C11A A15U A21U A36C A37U C55U cannot be ordered by yeast fitness: at most 0.5 for the first, at most 0.5 for the second.

First: G10C A37U G52A
Second: G10C C11G
The yeast fitness of the first is lower: at most 0.5 for the first, 0.682 for the second.

G10C G18C C24U and G10C C24U G68C cannot be ordered by yeast fitness: at most 0.5 for the first, at most 0.5 for the second.

Compared with G10C A21G C29A A43U C55A, G10C C29U C31U A65U is lower in yeast fitness: 0.651 for the first, at most 0.5 for the second.

G10C C27U A43G C46G A69C and C11A A42G C49U A65C cannot be ordered by yeast fitness: at most 0.5 for the first, at most 0.5 for the second.

Compared with C11A A21C A43G C60U C62U A70C, G10C G38A C61A is higher in yeast fitness: at most 0.5 for the first, 0.618 for the second.

First: G10C U19A C31G C34A A42G
Second: G10C U26A C49U A65U
The yeast fitness of the first is lower: at most 0.5 for the first, 0.553 for the second.

First: G10C U19G C62G
Second: G10C G56C
The yeast fitness of the first is lower: at most 0.5 for the first, 0.553 for the second.

Going from C11A A14G G25C C29G to G10C U47C, the yeast fitness rises from at most 0.5 to 0.695.

G10C U47G and G10C G12C G39A cannot be ordered by yeast fitness: at most 0.5 for the first, at most 0.5 for the second.

First: C11A A20G C46U G50C C60A A70C
Second: G10C C22A C24G A36G G48A G50C
The yeast fitness of the first is higher: 0.632 for the first, at most 0.5 for the second.

C11A A43G U54C A65C and G10C U13C A15C C24U U54C C60A C62A cannot be ordered by yeast fitness: at most 0.5 for the first, at most 0.5 for the second.

C11A A15G C22G C61U G68A and G10C C30G C60A cannot be ordered by yeast fitness: at most 0.5 for the first, at most 0.5 for the second.

Going from C11A A14C C34A A36G to C11A A21G C62G, the yeast fitness rises from at most 0.5 to 0.655.

G10C G18A G25C A45G and C11A A43U C66U cannot be ordered by yeast fitness: at most 0.5 for the first, at most 0.5 for the second.

G10C A43C C49U and G10C C31A A37U G63A A65G cannot be ordered by yeast fitness: at most 0.5 for the first, at most 0.5 for the second.

First: G10C U26G C27G U32A A40U
Second: G10C A40G
The yeast fitness of the first is lower: at most 0.5 for the first, 0.588 for the second.

First: G10C C46U A65C
Second: G10C C27U A40U A45U
The yeast fitness of the first is higher: 0.621 for the first, at most 0.5 for the second.

C11A A43G G58C C62U and G10C C49A cannot be ordered by yeast fitness: at most 0.5 for the first, at most 0.5 for the second.

First: G10C C49G
Second: G10C C49U
The yeast fitness of the first is higher: 0.619 for the first, 0.613 for the second.

Compared with G10C C22A C24G U53A, C11A A14G U19G A43C U53A is lower in yeast fitness: 0.547 for the first, at most 0.5 for the second.

Going from C11A A21G A40G to C11A C22U U54C, the yeast fitness falls from 0.571 to at most 0.5.

First: C11A C22A C29G
Second: G10C C29G G44C C49A U64C
The yeast fitness of the first is higher: 0.545 for the first, at most 0.5 for the second.

Going from C11A A21G C55G C62A to G10C C46A G68C, the yeast fitness rises from at most 0.5 to 0.57.

C11A A43U C62G A70U and G10C G50U cannot be ordered by yeast fitness: at most 0.5 for the first, at most 0.5 for the second.

G10C C22A C24G U26C U53A and G10C U26A C33U A70G cannot be ordered by yeast fitness: at most 0.5 for the first, at most 0.5 for the second.

G10C A45U C61G and G10C C34A A40G G68C cannot be ordered by yeast fitness: at most 0.5 for the first, at most 0.5 for the second.

Compared with G10C G41C C62U C66G A70G, G10C C31G C33U is higher in yeast fitness: at most 0.5 for the first, 0.698 for the second.

Compared with C11A A36G G56C, C11A A70C is higher in yeast fitness: at most 0.5 for the first, 0.593 for the second.

Going from C11A A70G to C11A A42C C46G C60A, the yeast fitness falls from 0.774 to at most 0.5.

First: G10C A43U C46G
Second: G10U G17A C24A
The yeast fitness of the first is lower: at most 0.5 for the first, 0.643 for the second.

First: G10C C22G C33U A36C A40U
Second: C11A
The yeast fitness of the first is lower: at most 0.5 for the first, 0.676 for the second.

Going from G10C A69G to G10C A69C, the yeast fitness rises from 0.51 to 0.785.

First: C11A A45C U53C
Second: G10U G17A G25C C29A G52A
The yeast fitness of the first is higher: 0.645 for the first, at most 0.5 for the second.

Going from G10C C66G to G10C G25C U26C U47C, the yeast fitness falls from 0.515 to at most 0.5.

C11A A40G C66U and C11A A57G A69U cannot be ordered by yeast fitness: at most 0.5 for the first, at most 0.5 for the second.

G10C G18C C22U U26G C30U A40G and C11A A21G C31G A36U A65U cannot be ordered by yeast fitness: at most 0.5 for the first, at most 0.5 for the second.

G10C C27G A42C C49A A69C and G10C A36U A42G G56A U59G cannot be ordered by yeast fitness: at most 0.5 for the first, at most 0.5 for the second.

First: G10C C27U G38A C46G G63A
Second: C11A A42G A43U C46U
The yeast fitness of the first is lower: at most 0.5 for the first, 0.532 for the second.

G10C C30G A65C G68C and G10C G18A G58A C66G cannot be ordered by yeast fitness: at most 0.5 for the first, at most 0.5 for the second.

First: G10C G25C G38C A40G A42G
Second: G10C C24U C29G A45U C46G U47A G50A U64G
The yeast fitness of the first is lower: at most 0.5 for the first, 0.536 for the second.

C11A A40G A43U U59G and C11A A15G C22U C29A A43U A45G cannot be ordered by yeast fitness: at most 0.5 for the first, at most 0.5 for the second.

C11A A42U A69U and G10C G25A U64C cannot be ordered by yeast fitness: at most 0.5 for the first, at most 0.5 for the second.

Going from G10C C29G to C11A A42G C61A, the yeast fitness rises from at most 0.5 to 0.618.

First: C11A A20U U47C C60G
Second: C11A A21U C55U
The yeast fitness of the first is lower: at most 0.5 for the first, 0.788 for the second.

Compared with G10C U26A C33U U53C A70C, G10C G44A A70U is lower in yeast fitness: 0.724 for the first, at most 0.5 for the second.

G10C G17A A42U and G10C G18A C27G G63C cannot be ordered by yeast fitness: at most 0.5 for the first, at most 0.5 for the second.

Compared with G10C G51C, C11A A21G is higher in yeast fitness: 0.535 for the first, 0.774 for the second.

Going from G10C U35G A43C U47C C55U C62U A69C to G10C C24G C34G U54G A70U, the yeast fitness rises from at most 0.5 to 0.703.

First: G10C C34U C60A G67A
Second: G10C C33A A45C
The yeast fitness of the first is lower: at most 0.5 for the first, 0.551 for the second.

G10C U16G C31A U32G A57U and G10C U16G C31A U32G A45G cannot be ordered by yeast fitness: at most 0.5 for the first, at most 0.5 for the second.

First: G10C A36G C49U
Second: C11A A43U C49U
The yeast fitness of the first is higher: 0.551 for the first, 0.548 for the second.

First: G10C C27A A42U C62G
Second: G10U C24G A45G
The yeast fitness of the first is higher: 0.556 for the first, at most 0.5 for the second.

G10C C55U G56C and G10C C55U G56A cannot be ordered by yeast fitness: at most 0.5 for the first, at most 0.5 for the second.

G10C C30U U54A and G10C C30G C55A cannot be ordered by yeast fitness: at most 0.5 for the first, at most 0.5 for the second.

First: C11A A21C U28A C55U C62U G67C
Second: C11A A14C
The yeast fitness of the first is lower: at most 0.5 for the first, 0.683 for the second.

Compared with G10C C22U G44C, G10C A21G G56U C66A is higher in yeast fitness: at most 0.5 for the first, 0.727 for the second.

Compared with C11A A36G A69C, G10C C29G A37G is lower in yeast fitness: 0.562 for the first, at most 0.5 for the second.

Going from G10C G63A to G10C G63C, the yeast fitness falls from 0.59 to at most 0.5.

C11A A20U C22U G67C and G10C A36G G41A cannot be ordered by yeast fitness: at most 0.5 for the first, at most 0.5 for the second.

Going from G10C C24U C29A A45U C46G U47A G50A U64G to C11A A14G U19G A43C U53A C62A C66U, the yeast fitness falls from 0.575 to at most 0.5.

Going from G10C G25C G38C A40G A42G U64A G68A to C11A A14C C34A A70U, the yeast fitness falls from 0.515 to at most 0.5.

First: G10C C34U G39U A40C
Second: G10C U13C C24G C55U
The yeast fitness of the first is lower: at most 0.5 for the first, 0.64 for the second.

G10C C60U G63C and C11A A21C G25C C34A A36U G44A cannot be ordered by yeast fitness: at most 0.5 for the first, at most 0.5 for the second.

Going from G10C A43G to G10C C31G C49U, the yeast fitness falls from 0.739 to at most 0.5.

First: G10U G17A C24A C66G
Second: G10C A37G C49U G52A C55G C66A
The yeast fitness of the first is higher: 0.595 for the first, at most 0.5 for the second.

C11A A36G A43C A69U and C11A C24G U47G cannot be ordered by yeast fitness: at most 0.5 for the first, at most 0.5 for the second.

G10C C24A C33G A40G A42G and C11A A15G C33U A37G cannot be ordered by yeast fitness: at most 0.5 for the first, at most 0.5 for the second.

C11A A14G C31G C34G C61U and C11A A15U U16C A21U A36C A37U cannot be ordered by yeast fitness: at most 0.5 for the first, at most 0.5 for the second.

G10C A42C A43G and G10C G63A C66U cannot be ordered by yeast fitness: at most 0.5 for the first, at most 0.5 for the second.

G10C G39C G51A and C11A C22G C29G C61U C62A A70G cannot be ordered by yeast fitness: at most 0.5 for the first, at most 0.5 for the second.

Compared with G10C U26A C33U U53C, G10C C49A C55A C62U C66U is lower in yeast fitness: 0.576 for the first, at most 0.5 for the second.

Compared with C11A C22A C29G A69G, G10C C27A C61U is lower in yeast fitness: 0.576 for the first, at most 0.5 for the second.

C11A A20G G39A G51A U53A C66U and G10C U19A C30G A40C G67C cannot be ordered by yeast fitness: at most 0.5 for the first, at most 0.5 for the second.

C11A A36C A42G C49A and G10C C11U U26A C49U A65U cannot be ordered by yeast fitness: at most 0.5 for the first, at most 0.5 for the second.

C11A A15C C34A C66A and G10C C55G A70C cannot be ordered by yeast fitness: at most 0.5 for the first, at most 0.5 for the second.

Going from G10C U19C C33G to G10C G38C C49A G50C G68C, the yeast fitness falls from 0.769 to at most 0.5.

Variant C11A A21C U53A C62U has a yeast fitness of at most 0.5.
